Results taken from PMC10870986 (Indian Journal of Endocrinology and Metabolism, 2023).

How the values were obtained:
[1] = Etiological profile of hyperprolactinemia, Endocrine OPD; format: in vivo, human; details: 50 subjects with hyperprolactinemia; use of drugs 56% of etiologies; Domperidone with and without PPI
[2] = Hyperprolactinemia in patients referred to a tertiary care hospital; format: in vivo, human; details: for drug-induced hyperprolactinemia with prolactin levels less than 100 ng/ml: number of cases / drug-induced hyperprolactinemia with prolactin levels greater than 100 ng/ml: number of cases: 11 drug-induced cases among 58
[3] = format: in vivo, human
Case: hypomagnesemia = format: in vivo, human; details: single child, Tab. MgO 200mg TID
[4] = Case: Chiari Frommel syndrome treated with bromocriptine; format: in vivo, human; details: single patient, 2.5mg for one month
[5] = Case: ACTH and prolactin co-secreting pituitary adenoma treated with cabergoline; format: in vivo, human; details: single patient
[6] = Giant prolactinoma case series, response to cabergoline; format: in vivo, human; details: follow-up MRI in 17 patients
How it was run: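 Patients with giant prolactinoma all received cabergoline, dose range 0.5-7 mg/week, over a mean follow-up of 11.78 ± 14.89 months. Tumour shrinkage was judged against the baseline maximum tumour dimension on follow-up MRI, which was available for 17 patients.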

[7] = Case: cabozantinib for metastatic MTC; format: in vivo, human; details: single patient
[8] = ref not given, cited from earlier work
[9] = Case: diazoxide in Prader-Willi Syndrome; format: in vivo, human; details: child with PWS
[10] = format: in vivo, human; remark: listed apart in the source
How it was run: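 Observational study of 167 diabetic outpatients seen January–June 2023. All had HbA1c, FPG and PPG uncontrolled on two or three oral hypoglycaemic agents and were unwilling to start insulin. Imeglimin was added as the third or fourth agent, and FPG, PPG, HbA1c and adverse effects were recorded afterwards.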

[11] = Orlistat vs orlistat + resveratrol in overweight/obese subjects, 12 weeks; format: in vivo, human
[12] = format: in vivo, human; details: orlistat 120 mg thrice daily, mean [SD]
[13] = Semaglutide in type 2 diabetes, cross sectional study; format: in vivo, human; details: Likert 5-point scale
[14] = Case series: immune check point inhibitor induced endocrine dysfunction; format: in vivo, human; details: series of ten patients with IRAE
[15] = Case: nivolumab induced endocrine dysfunction; format: in vivo, human; details: single patient, 240 mg fortnightly, after 10 cycles
[16] = Case: growth hormone therapy in short stature with Crohn's disease; format: in vivo, human; details: single patient
[17] = fulminant hepatic failure, fatal
[18] = last Ketoconazole dose the night before surgery, isoflurane anaesthesia
[19] = single patient on Ketoconazole 1200 mg/day and spironolactone 200 mg/day

O=c1[nH]c2ccccc2n1CCCN1CCC(n2c(=O)[nH]c3cc(Cl)ccc32)CC1 [Domperidone]
Among the drugs causing hyperprolactinemia: share of cases [1]: 53.57%
drug-induced hyperprolactinemia with prolactin levels less than 100 ng/ml: number of cases [2]: 3 cases

CC(=O)N1CCN(c2ccc(OCC3COC(Cn4ccnc4)(c4ccc(Cl)cc4Cl)O3)cc2)CC1 (centres unmarked) [Ketoconazole]
ALT, 5th post operative day [3, 17]: 5053 U/L
AST, 5th post operative day [3, 17]: 7844 L⁻¹
GGT, 5th post operative day [3, 17]: 207 U/L
INR, 5th post operative day [3, 17]: > 11
PT, 5th post operative day [3, 17]: > 120 s
aPTT, 5th post operative day [3, 17]: > 180 s
ALT, 4th post operative day [3, 18]: 433 U/L
AST, 4th post operative day [3, 18]: 370 U/L
GGT, 4th post operative day [3, 18]: 233 U/L
ALT before the surgery [3, 19]: 30 IU/ml
AST before the surgery [3, 19]: 27 IU/ml

[O]=[Mg] [MgO]
calcium on treatment (Case: hypomagnesemia): 9.2 mg/dL
Serum Magnesium on treatment (Case: hypomagnesemia; at presentation 0.4mg/dl): 1.2 mg/dL

Cc1cc2c(s1)Nc1ccccc1N=C2N1CCN(C)CC1 [Olanzapine]
Among the drugs causing hyperprolactinemia: share of cases [1]: 3.57%

Cc1nc2n(c(=O)c1CCN1CCC(c3noc4cc(F)ccc34)CC1)CCCC2 [Risperidone]
Among the drugs causing hyperprolactinemia: share of cases [1]: 7.14%
drug-induced hyperprolactinemia with prolactin levels greater than 100 ng/ml: number of cases [2]: 1 cases
drug-induced hyperprolactinemia with prolactin levels less than 100 ng/ml: number of cases [2]: 1 cases

CN[C@H]1CC[C@@H](c2ccc(Cl)c(Cl)c2)c2ccccc21 [Sertraline]
Among the drugs causing hyperprolactinemia: share of cases [1]: 3.57%

CC(C)C[C@H]1C(=O)N2CCC[C@H]2[C@]2(O)O[C@](NC(=O)[C@@H]3C=C4c5cccc6[nH]c(Br)c(c56)C[C@H]4N(C)C3)(C(C)C)C(=O)N12 [bromocriptine]
effect on galactorrhea [4]: Milk secretion was slowed down

C=CCN1C[C@H](C(=O)N(CCCN(C)C)C(=O)NCC)C[C@@H]2c3cccc4[nH]cc(c34)C[C@H]21 [cabergoline]
outcome at increased dose ([5]; cabergoline 2mg/week): developed adrenal insufficiency
Follow up prolactin ([5]; on cabergoline 0.5mg/week, before dose increase): 15737 miu/l
Stimulated cortisol ([5]; post 3 days of cabergoline 0.5mg/week): 535 nmol/L
8am cortisol ([5]; post 3 days of cabergoline 0.5mg/week, before 525nmol/l): 132 nmol/L
Prolactin ([5]; post 3 days of cabergoline 0.5mg/week, before 20982miu/l): 9215 miu/l
Tumor shrinkage <50%, share of patients ([6]; 2 patients): 11.76%
disappearance of radiologically detectable tumor, share of patients ([6]; 2 patients): 11.76%
Tumor shrinkage of >50% from the baseline, share of patients ([6]; 13 patients): 76.47%

COc1cc2nccc(Oc3ccc(NC(=O)C4(C(=O)Nc5ccc(F)cc5)CC4)cc3)c2cc1OC [cabozantinib]
response of metastatic MTC [7]: good response
tolerability [7]: stopped due to side effects

COc1cc(CNC(=O)CCCC/C=C/C(C)C)ccc1O [capsaicin]
pain control, capsaicin lotion compared with placebo ([8]; analysis on treatment intention, all pain measures): insignificant improvement in pain control
pain relief, topical capsaicin cream […], multicenter controlled trial ([8]; initial results, vs placebo): more relief of the pain associated with diabetic neuropathy than placebo
tolerability, capsaicin […] cream ([8]; may lead to withdrawal from the study): local skin irritation, which is often mild and transient
pain relief, capsaicin […] cream applied to the painful area ([8]; painful diabetic neuropathy): significant pain relief
pain relief, topical capsaicin […] for four to six weeks [8]: either complete or significant relief

CC1=NS(=O)(=O)c2cc(Cl)ccc2N1 [diazoxide]
tolerability ([9]; 3 mg/kg/d): well tolerated
effect on hyperphagia ([9]; 3 mg/kg/d in two divided doses, after 3 weeks): perceptible reduction in hyperphagia

C[C@H]1N=C(N(C)C)N=C(N)N1 [imeglimin]
most common adverse effect ([10]; n=167): gastrointestinal issues
HbA1c after imeglimin was added ([10]; n=167, add-on to two or three OHAs, baseline 9.1±1.8, p=0.004): 7.2±1.2
FPG after imeglimin was added ([10]; n=167, add-on to two or three OHAs, baseline 176.61±45.75, p=0.013): 108.05±24.79
PPG after imeglimin was added ([10]; n=167, add-on to two or three OHAs, baseline 247.86±68.17, p=0.020): 156.49±38.53

CCN1CCC[C@H]1CNC(=O)c1cc(S(N)(=O)=O)ccc1OC [levosulpiride]
drug-induced hyperprolactinemia with prolactin levels greater than 100 ng/ml: number of cases [2]: 5 cases
drug-induced hyperprolactinemia with prolactin levels less than 100 ng/ml: number of cases [2]: 1 cases
prolactin levels in drug-induced hyperprolactinemia ([2]; statement of the conclusion): > 100 ng/mL

CCCCCCCCCCC[C@@H](C[C@@H]1OC(=O)[C@H]1CCCCCC)OC(=O)[C@H](CC(C)C)NC=O [orlistat]
diarrhoea, number of patients [11]: 7 patients
weight loss, patients with diabetes with a BMI >=30 ([11]; sub-group, p=0.045): -1.04 kg
weight loss, patients with diabetes with steatosis ([11]; sub-group, p=0.048): -0.44 kg
weight loss compared to baseline ([11]; thrice daily, 247 completers, mean body weight ~80 kg): -2.92 kg
mean weight loss after 2 months, group 2 ([12]; patients with diabetes): 6.3 [4.9] %
mean weight loss after 4 months, group 2 ([12]; patients with diabetes): 8.7 [4.7] %
mean weight loss after 6 months, group 2 ([12]; patients with diabetes): 12.9 [2.4] %
mean weight loss after 2 months, group 1 ([12]; patients without diabetes): 7.1 [6.1] %
mean weight loss after 4 months, group 1 ([12]; patients without diabetes): 14.6 [12.9] %
mean weight loss after 6 months, group 1 ([12]; patients without diabetes): 16.1 [6.7] %
mean weight loss after 2 months, group 3 ([12]; prediabetic patients): 6 [2.6] %
mean weight loss after 4 months, group 3 ([12]; prediabetic patients): 15.5 [15.4] %
mean weight loss after 6 months, group 3 ([12]; prediabetic patients): 15.8 [6.2] %

CC[C@H](C)[C@H](NC(=O)[C@H](Cc1ccccc1)NC(=O)[C@H](CCC(=O)O)NC(=O)[C@H](CCCCNC(=O)COCCOCCNC(=O)COCCOCCNC(=O)CC[C@H](NC(=O)CCCCCCCCCCCCCCCCC(=O)O)C(=O)O)NC(=O)[C@H](C)NC(=O)[C@H](C)NC(=O)[C@H](CCC(N)=O)NC(=O)CNC(=O)[C@H](CCC(=O)O)NC(=O)[C@H](CC(C)C)NC(=O)[C@H](Cc1ccc(O)cc1)NC(=O)[C@H](CO)NC(=O)[C@H](CO)NC(=O)[C@@H](NC(=O)[C@H](CC(=O)O)NC(=O)[C@H](CO)NC(=O)[C@@H](NC(=O)[C@H](Cc1ccccc1)NC(=O)[C@@H](NC(=O)CNC(=O)[C@H](CCC(=O)O)NC(=O)C(C)(C)NC(=O)[C@@H](N)Cc1cnc[nH]1)[C@@H](C)O)[C@@H](C)O)C(C)C)C(=O)N[C@@H](C)C(=O)N[C@@H](Cc1c[nH]c2ccccc12)C(=O)N[C@@H](CC(C)C)C(=O)N[C@H](C(=O)N[C@@H](CCCNC(=N)N)C(=O)NCC(=O)N[C@@H](CCCNC(=N)N)C(=O)NCC(=O)O)C(C)C [semaglutide]
patients rating strongly agree or agree for adverse event: diarrhoea [13]: 91.3%
patients rating strongly agree or agree for adverse event: loss of appetite [13]: 87.4%
patients rating strongly agree or agree for adverse event: nausea [13]: 93.5%

nivolumab
patients with isolated thyroid dysfunction on the drug [14]: five
immune-related adverse events diagnosed [15]: checkpoint inhibitor induced diabetes mellitus (CPI-DM) and central adrenal insufficiency

rHGH: recombinant growth hormone injection
catchup growth ([16]; 0.18mg/kg/week, 6 months): 7 cm
growth thereafter at higher doses ([16]; 0.3mg/kg/week, undiagnosed Crohn's disease): height remained static
